Screening results from PubChem.
Many of the other results were omitted from the sample, so hits are more common in it than they were.
Ecoli WT expand: growth inhibitors of E. coli BW25113 wild type. AID 710. actives 0.15% (n = 98,000). growth inhibition, % at 100 µM. OD600 absorbance;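 active means growth inhibition above about 50% at one test dose, limit read from the data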;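 further: growth measured after 20 h incubation at 37 °C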
Ecoli tolC: blocks growth of E. coli BW25113 tolC mutant | OD615 | growth inhibition, % at 10 µM (by protocol) | actives 2.2% (n = 65,000);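 active means growth inhibition at or above a cutoff equal to the mean over every tested compound plus 3 SD, cut at about 60% in these data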;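 further: growth measured after 20 h incubation at 37 °C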
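Test system: tolC-deleted E. coli BW25113; medium: LB with kanamycin 50 µg/mL; compound: single-point testing at 10 µM; incubation: 20 h compound exposure of bacteria at 37 °C; signal: OD at 615 nm; evaluation: growth inhibition in percent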
Mac1 fbg inh: blocks human CD11b/CD18 adhesion to fibrinogen | P05107+P11215 | actives 0.54% (n = 93,000) | AID 1497 | inhibition, % at 10 µM | K562 CD11b/CD18 adhesion to fibrinogen, ATPlite luminescence; Mn2+ added to activate the integrin;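 active means primary inhibition of 50% or more at 10 µM, then 40% or more on retest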
Target sequence (P05107 whole entry, looked up, other chains not shown): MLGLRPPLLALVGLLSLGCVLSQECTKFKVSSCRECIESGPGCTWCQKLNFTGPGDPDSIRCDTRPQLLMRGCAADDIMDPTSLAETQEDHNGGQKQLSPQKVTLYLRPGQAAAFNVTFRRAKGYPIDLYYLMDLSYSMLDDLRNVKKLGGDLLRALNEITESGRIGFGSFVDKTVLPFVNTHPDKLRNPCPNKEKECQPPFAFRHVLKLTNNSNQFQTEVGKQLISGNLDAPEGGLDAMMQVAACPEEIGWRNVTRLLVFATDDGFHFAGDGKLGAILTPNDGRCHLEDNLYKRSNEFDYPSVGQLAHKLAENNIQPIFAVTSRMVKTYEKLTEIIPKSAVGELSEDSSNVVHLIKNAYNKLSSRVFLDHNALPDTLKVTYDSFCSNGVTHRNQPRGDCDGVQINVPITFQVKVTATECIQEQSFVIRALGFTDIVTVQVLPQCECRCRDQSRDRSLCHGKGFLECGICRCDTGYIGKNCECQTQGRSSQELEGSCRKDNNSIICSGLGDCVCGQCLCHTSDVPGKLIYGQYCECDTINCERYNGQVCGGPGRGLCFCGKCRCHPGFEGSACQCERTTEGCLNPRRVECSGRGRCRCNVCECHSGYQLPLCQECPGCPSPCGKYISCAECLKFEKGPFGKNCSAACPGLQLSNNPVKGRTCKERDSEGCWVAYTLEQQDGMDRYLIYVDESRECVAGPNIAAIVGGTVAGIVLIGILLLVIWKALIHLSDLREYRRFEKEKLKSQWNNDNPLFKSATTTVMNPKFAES
Phagocytosis inh: blocks phagocytosis by macrophages | inhibition, % at 5 µM | actives 0.07% (n = 110,000) | J774A.1 macrophage IgG-bead phagocytosis, imaging;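 active means inhibition above the mean of the plate negative controls plus 5 SD, cut at about 13% in these data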;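 further: phagocytic index as fraction of beads internalized from green versus red external bead signal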
Mac1 fbg enh: enhancers of human CD11b/CD18 binding to fibrinogen | P05107+P11215 | K562 CD11b/CD18 adhesion to fibrinogen, ATPlite luminescence | activation, % at 10 µM | actives 0.07% (n = 93,000) | AID 1499;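 active means 10 µM primary screen giving 50% or more activity, confirmed by 40% or more on retest at that dose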
Of the large screens only hits and unclear results are named; the others gave an inactive call; [ ] = remark or other dose.

Cc1c(-c2nc(N)nc(Nc3ccccc3)n2)oc2ccccc12	Ecoli tolC 98
O=C(NC(=S)Nc1nc2c(ccc3ccccc32)s1)c1cccs1	none (no result: Ecoli WT expand, Ecoli tolC, Mac1 fbg inh, Mac1 fbg enh)
O=c1c2ccccc2nc(-c2ccc(Cl)c(Cl)c2)n1O	none (no result: Ecoli tolC)
Cc1cccc(NC(=O)C(=O)NCCCc2ccccc2)c1	none (no result: Ecoli WT expand, Ecoli tolC, Mac1 fbg inh, Mac1 fbg enh)
COCCCN1C(=O)c2[nH]nc(-c3ccccc3O)c2C1c1cccc(Cl)c1 (centres undefined)	none
COC(=O)C1=CC(C(=O)c2cccs2)=NN(c2ccc(OC)cc2)C1C(=O)OC (centres undefined)	none (no result: Ecoli WT expand, Ecoli tolC, Mac1 fbg inh, Mac1 fbg enh)
CN(CC(=O)N1CCCC1)S(=O)(=O)c1cc(Cl)ccc1Cl	Phagocytosis inh 25.2[artifact]
COC(=O)C(Cc1c[nH]c2ccccc12)NC(=O)C(C)C (centres undefined)	none (no result: Ecoli tolC)
Cc1ccc(-c2nn(C)c(=O)c3ccccc23)cc1CNC(=O)Cn1nc(-c2ccccc2)c2ccccc2c1=O	Mac1 fbg enh 132.9 (no result: Ecoli tolC)
N#CC1=C(N)NC(SCC(=O)c2ccc(Cl)cc2)=C(C#N)C12CCCC2	Mac1 fbg inh 64.0 (no result: Ecoli tolC, Phagocytosis inh)
c1csc(-c2noc(COc3ccc4c(c3)CCCC4)n2)c1	Ecoli tolC 61
Cc1noc(C)c1COC(=O)c1cc(C)n(-c2ccccc2)c1C	Ecoli tolC 93 (no result: Mac1 fbg inh, Mac1 fbg enh)
CCC(CC)C(=O)Nc1ccc(Cl)c(Cl)c1	none (no result: Ecoli tolC)
O=c1[nH]c2ccccc2n1Cc1ccc(Cl)cc1	none (no result: Ecoli tolC)
CCCSc1oc(-c2ccco2)nc1S(=O)(=O)c1ccccc1	Ecoli tolC 83.8
O=C(NCc1ccccn1)c1ccc(CNS(=O)(=O)c2cccc(Cl)c2)cc1	none (no result: Ecoli WT expand, Ecoli tolC, Mac1 fbg inh, Mac1 fbg enh)
CCOC(=O)c1c(C)oc2ccc(NS(=O)(=O)c3ccc4c5c(cccc35)C(=O)N4)cc12	Ecoli tolC 68.1 (no result: Mac1 fbg inh, Phagocytosis inh, Mac1 fbg enh)
Cc1cccc(-n2ncc3c(N4CC(C)CC(C)C4)ncnc32)c1 (centres undefined)	Ecoli tolC 63.5
CCOC(=O)N1CCN(c2ccc(Cl)cc2)CC1	none (no result: Ecoli WT expand, Ecoli tolC, Mac1 fbg inh, Mac1 fbg enh)
O=C(COc1cccc2c1CCN(Cc1ccc(Br)cc1)C2=O)NCc1ccco1	none (no result: Ecoli WT expand, Ecoli tolC)
OCc1nc2ccccc2n1CCCOc1ccc(Br)cc1	Ecoli tolC 67
COc1ccc(S(=O)(=O)N2CCCCC2)cc1	none (no result: Ecoli tolC)
O=S(=O)(NCC(c1ccco1)N1CCOCC1)c1ccc(Cl)cc1 (centres undefined)	none (no result: Ecoli WT expand, Ecoli tolC, Mac1 fbg inh, Mac1 fbg enh)
Oc1c(CN2CCc3ccccc3C2)cc(Cl)c2cccnc12	Ecoli WT expand 86, Ecoli tolC 64
N#Cc1cn(Cc2cccc(Cl)c2)c2ccccc12	Ecoli tolC 97
CC1CC(c2ccccc2)n2nc(NC(=O)c3ccco3)nc2N1 (centres undefined)	none
COc1cccc(-c2csc(N3CCN(C(=O)Nc4ccccc4OC)CC3)n2)c1	none (no result: Mac1 fbg inh, Phagocytosis inh, Mac1 fbg enh)
CCc1cc2c3c(c(=O)oc2cc1O)CCCC3	Ecoli tolC 60.6
O=C(c1ccc(Cl)c(Cl)c1)N(Cc1ccco1)c1ccc(O)cc1	Ecoli tolC 100.0
CN1CCS/C1=C/C=C1/SC(=S)N(Cc2ccccc2)C1=O	none (no result: Ecoli WT expand, Ecoli tolC, Mac1 fbg inh, Mac1 fbg enh)
N#C/C(=C\C1=C(N2CCOCC2)C(=C\c2ccc(Cl)cc2)/CC1)C(=O)Nc1ccccc1F	none (no result: Ecoli WT expand, Ecoli tolC, Mac1 fbg inh, Mac1 fbg enh)
Cc1cccc(N(C)C(=O)c2cc3cc4ccc(C)cc4nc3o2)c1	Ecoli tolC 96.3
CCc1ccccc1N(CC)C(=O)CCc1nc(-c2ccc(C)cc2)no1	Ecoli tolC 95.1
Cc1ccc(-n2[nH]c(C)c(C=Nc3ccc(S(=O)(=O)N4CCOCC4)cc3)c2=O)c(C)c1	none (no result: Ecoli WT expand, Ecoli tolC)
CC1CCN(CC(=O)N2CCCc3c2c(=O)oc2ccc(OCc4ccccc4)cc32)CC1	none (no result: Ecoli tolC)
O=C(NC1CCCCCCC1)c1ccccc1-c1ccccc1	none (no result: Ecoli WT expand, Ecoli tolC, Mac1 fbg inh, Mac1 fbg enh)
O=S(=O)(c1ccccc1)c1nc(-c2ccco2)oc1N1CCCCCC1	Ecoli tolC 81.9 (no result: Phagocytosis inh)
O=C(NC1CCCCCCC1)c1ccccc1O	Ecoli tolC 83
CCOC(=O)N1CCN(c2ccc(O)cc2)CC1	Mac1 fbg inh 54 (no result: Ecoli tolC)
Cc1nc(N2CCN(Cc3ccccc3)CC2)nc2c1C(=O)CC(c1ccco1)C2 (centres undefined)	Ecoli tolC 79.2
CCOC(=O)C(Cc1c[nH]c2ccccc12)NC(=O)c1ccco1 (centres undefined)	Phagocytosis inh 90[artifact]
CCOC(=O)N1CCN(C(=O)c2ccc3c(c2)sc2nc(-c4ccc(OC)cc4)cn23)CC1	none
CC(=O)c1ccc(NC(=O)Nc2ncn(Cc3cccc(C)c3)n2)cc1	none (no result: Mac1 fbg inh, Phagocytosis inh, Mac1 fbg enh)
Cc1ccc2cccc(Oc3ncnc4scc(-c5ccc(Cl)cc5)c34)c2n1	none (no result: Ecoli WT expand, Ecoli tolC)
OC(COc1ccc2ccccc2c1)Cn1ccnc1 (centres undefined)	none
CN(CC(=O)O)S(=O)(=O)c1cc(Cl)ccc1Cl	none
Cc1cc(C(=O)OCc2nnc(-c3ccccc3)o2)c(C)n1-c1ccccc1	Ecoli tolC 63
Cn1c(CSc2nnc(SCc3ccccc3)s2)nc2ccccc21	Ecoli tolC 83.8
COc1ccc2c(c1)sc1nc(-c3ccccc3)cn12	Ecoli tolC 99.3
COc1cccc(-c2csc(N3CCN(C(=O)C4CCCCC4)CC3)n2)c1	Ecoli tolC 68.7
Cc1ccc(-c2noc(CN(C(=O)Cc3ccccc3)C(C)C)n2)cc1	none (no result: Ecoli tolC)
CC(C)P(=O)(c1cccc(C(=O)O)c1)C(C)C	none (no result: Ecoli WT expand, Ecoli tolC)
Oc1c(CN2CCCCC2)cc(Br)c2cccnc12	Ecoli WT expand 100, Ecoli tolC 100 (no result: Phagocytosis inh)
